Results collected from several papers.
Values after ≈ are worked out from the molar mass of the structure shown.

CCOC(=O)C1=C(CCl)NC(=O)NC1c1ccc(C)cc1 (centres unmarked) — IC50 (DPPH scavenging): 235 µM
COCCC(=O)Nc1ccccc1/N=c1\cc(-c2ccc3c(c2)OCO3)oc2ccccc12 — inhibition (MCF7; cell growth or viability, CCK-8; 1 µM): 9.24%
CCOC(=O)C1=C(CSC2=NCCS2)NC(=O)NC1c1cccc(F)c1 (centres unmarked) — IC50 (DPPH scavenging): 201 µM
C[C@H](N)C(=O)Nc1ccccc1/N=c1\cc(-c2ccc3c(c2)OCCO3)oc2c([N+](=O)[O-])cccc12 — inhibition (MCF7; cell growth or viability, CCK-8; 1 µM): 6.59%
Oc1cc2c(cc1O)C(Cc1ccccc1)NCC2 (centres unmarked) — IC50 (DPPH scavenging, absorbance; 30 min, dark): 19.7 µM
CCOC(=O)C1=C(CCl)NC(=O)NC1c1ccc(F)cc1 (centres unmarked) — IC50 (DPPH scavenging): 246 µM
CCCCCCCCCCCC1NCCc2cc(O)c(O)cc21 (centres unmarked) — IC50 (DPPH scavenging, absorbance; 30 min, dark): 27.9 µM
O=C1O[C@H]([C@@H](O)CO)C(O)=C1O — IC50 (DPPH scavenging): 88.4 µM
CCON=C1C=CC(=C(C#N)c2ccccc2)C=C1 — MIC (Candidozyma auris; microbial growth, broth dilution; 48 h): 256 µg/mL (≈ 1020 µM)
O=C(C[C@@H](C(F)F)n1ccc(F)n1)N1CCC(O)(Cn2cnc3c(cnn3-c3ccc(F)cc3)c2=O)CC1 — viability (CAPAN-1; cell growth or viability, SRB; 20 µM, 5 days): 24%
COc1cc(C2NCCc3cc(O)c(O)cc32)ccc1O (centres unmarked) — IC50 (DPPH scavenging, absorbance; 30 min, dark): 8.15 µM
C=CC(=O)ON=C1C=CC(=C(C#N)c2ccccc2)C=C1 — MFC (Candidozyma auris; microbial killing, broth dilution; 48 h): 16 µg/mL (≈ 57.9 µM)
Oc1cccc(-c2nc(N3CCOCC3)c3oc4ncccc4c3n2)c1 — inhibition (MCF7; cell growth or viability, CCK-8; 1 µM): 13.9%
N#CC(=C1C=CC(=NOC(=O)OCc2ccccc2)C=C1)c1ccccc1 — MFC (Candidozyma auris; microbial killing, broth dilution; 48 h): 128 µg/mL (≈ 359 µM)
NCC(=O)Nc1ccccc1/N=c1\cc(-c2ccc3c(c2)OCCO3)oc2ccccc12 — inhibition (MCF7; cell growth or viability, CCK-8; 1 µM): -1.21%
C#CCON=C1C=CC(=C(C#N)c2ccccc2)C=C1 — MFC (Candidozyma auris; microbial killing, broth dilution; 48 h): 64 µg/mL (≈ 246 µM)
NCCC(=O)Nc1ccccc1/N=c1\cc(-c2ccc3c(c2)OCCO3)oc2cc(F)ccc12 — inhibition (MCF7; cell growth or viability, CCK-8; 1 µM): -1.71%
CCOC(=O)C1=C(CSC2=NCCS2)NC(=O)NC1c1ccc(C(C)C)cc1 (centres unmarked) — IC50 (DPPH scavenging): 190 µM
CCCCCCCCC1NCCc2cc(O)c(O)cc21 (centres unmarked) — IC50 (DPPH scavenging, absorbance; 30 min, dark): 65.3 µM
CC(=O)ON=C1C=CC(=C(C#N)c2ccccc2)C=C1 — MIC (Candidozyma auris; microbial growth, broth dilution; 48 h): 16 µg/mL (≈ 60.5 µM)
CCOC(=O)C1=C(CSC2=NCCS2)NC(=O)NC1c1cccc(OC)c1 (centres unmarked) — IC50 (DPPH scavenging): 150 µM
C#CCOC(=O)ON=C1C=CC(=C(C#N)c2ccccc2)C=C1 — MFC (Candidozyma auris; microbial killing, broth dilution; 48 h): 32 µg/mL (≈ 105 µM)
CC(C)=CC1NCCc2cc(O)c(O)cc21 (centres unmarked) — IC50 (DPPH scavenging, absorbance; 30 min, dark): 54.2 µM
